Laboratory results published in publication PMC3683554 (Nature structural & molecular biology, 2013).

What was measured:
[1] = tested on: cBAK; test: Calpain protease sensitivity assay of cBAK; assay type: biochemical, human; conditions: 50 mM HEPES pH 7.5, 10 mM DTT, 1 µM m-calpain, 0.5 mM CaCl2, 1% CHAPS, 24°C
[2] = tested on: bid−/− bim−/− mouse liver mitochondria (BAK); test: MOMP assay, cyt c release from bid−/− bim−/− mouse liver mitochondria; assay type: biochemical; conditions: for BAK-mediated MOMP (cyt c release), bid−/− bim−/− mitochondria: 1 h incubation, peptides up to 50 μM
Summary of the method: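 Enriched mitochondrial fractions purified from bid−/− bim−/− mouse liver, run in parallel with bak−/− mouse liver mitochondria. Mitochondria incubated 1 h with unstapled or hydrocarbon-stapled BH3 peptides; MOMP read as cytochrome c release.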

[3] = molecular target: calpain-proteolyzed cBAK (residues 15–186) (human) (UniProt Q16611); test: AUC
[4] = tested on: bak−/− mouse liver mitochondria; test: MOMP assay with cBAK mutants or SAHBq–cBAK traps and NC BID ± ABT-737; assay type: biochemical; conditions: 1 h incubation

Row | Compound | Calpain sensitivity of cBAK with peptide, in CHAPS [1] | BAK-mediated MOMP (cyt c release), bid−/− bim−/− mitochondria [2] | further results
1 | CC[C@H](C)[C@H](NC(=O)[C@H](CO)NC(=O)[C@H](CCCNC(=N)N)NC(=O)[C@H](CC(=O)O)NC(=O)[C@H](CCSC)NC(=O)[C@H](CO)NC(=O)[C@H](CC(=O)O)NC(=O)CNC(=O)[C@@H](NC(=O)[C@H](CCC(N)=O)NC(=O)[C@H](C)NC(=O)[C@H](CC(C)C)NC(=O)[C@H](Cc1c[nH]cn1)NC(=O)[C@H](CCCNC(=N)N)NC(=O)[C@H](C)NC(=O)[C@@H](NC(=O)[C@H](CC(N)=O)NC(=O)[C@H](CCCNC(=N)N)NC(=O)[C@@H](NC(=O)[C@@H](NC(=O)[C@H](CC(=O)O)NC(=O)[C@H](CCC(=O)O)NC(C)=O)[C@@H](C)CC)[C@@H](C)CC)[C@@H](C)CC)C(C)C)C(N)=O [BH3a] | susceptible to proteolysis by calpain |  | 
2 | QPSPARAPAELEVECATQLRXFGDXLNFRQ (sidechain bridge or staple) [NOXA SAHB] |  | unable to robustly activate BAK | BAK-mediated MOMP at the highest concentration tested ([2]; highest concentration tested): weak BAK-mediated MOMP
3 | AEIIVECATQLRRVGDKLNFRI [NOXA/BIDf] | enhanced protease sensitivity | weakly active | 
4 | NLWAAQRYGRELRRMSDKFVDSFKK [BADa] | unable to activate cBAK | largely inactive | 
5 | BID SAHBa (stapled BID BH3 peptide) (from UniProt P55957 80-101) |  |  | fold enhancement of BAK binding over the unstapled counterpart (BH3a) [3]: 10 fold; stoichiometry N [3]: 1
6 | LWAAQRYGRELRXMSDXFVDSF (sidechain bridge or staple) [BAD SAHB] |  | unable to robustly activate BAK | 
7 | PAELEVECATQLRRFGDKLNFRQKLL [NOXAa] | unable to activate cBAK | largely inactive | 
8 | CN(C)CC[C@H](CSc1ccccc1)Nc1ccc(S(=O)(=O)NC(=O)c2ccc(N3CCN(Cc4ccccc4-c4ccc(Cl)cc4)CC3)cc2)cc1[N+](=O)[O-] [ABT-737] |  |  | Effect of ABT-737 on MOMP activity of BH2-tethered SAHBq–cBAK traps [4]: failed to enhance; Effect of ABT-737 on MOMP activity of untethered cBAK mutants [4]: augmented
9 | LWAAQRIGRELRRMGDEMVDSI [BAD/BIDa] | enhanced protease sensitivity | weakly active | 
